XBP1 UPR activ = activators of adaptive arm of unfolded protein response (XBP1) | 330,000 compounds, 0.33% hits | AID 463104 | activation, % at 20 µM | CHO-XBP1 luciferase reporter, IRE1-XBP1 UPR activation, luminescence; percent of tunicamycin response, DMSO as zero;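 active means versus positive control, 20 µM dose yields 30% or more activation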;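 further: 100% = tunicamycin at 10 µg/mL and 0% = DMSO only wells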
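Assay system: CHO-XBP1 luciferase reporter cells; Schedule: 6 h treatment, 37 °C; Detection: glow luminescence from Steady-Glo reagent; Benchmarks: high control tunicamycin 10 µg/mL final, low control DMSO vehicle only.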
CHOP UPR activ = apoptotic UPR (CHOP) activation; CHO-CHOP luciferase reporter, luminescence; percent of tunicamycin response over DMSO baseline; activation, % at 10 µM; 330,000 compounds, 0.34% hits;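 active means at 10 µM dose, activation of 40% or more, normalized to positive control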;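 further: 100% = tunicamycin at 10 µg/mL and 0% = DMSO alone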
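Dosing – one dose, 10 µM in 0.5% DMSO · System – CHO-CHOP cells, stable luciferase reporter of PERK-eIF2a-CHOP signalling · Input – 500 cells/well · Control set – tunicamycin 10 µg/mL final as positive, DMSO-only wells as negative · Timing – 6 h compound treatment, 37 °C · Measure – % activation vs tunicamycin · Technique – luminescence read with Steady-Glo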
Beta cell apopt = beta cell apoptosis inhibition | INS-1E cytokine-induced death, ATP luminescence, 48 h; percent of positive-control rescue, neutral wells zero | protection from apoptosis, % (concentration not given with the values) | 300,000 compounds, 0.8% hits;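 active means Every replicate reaches about 75%, or at least half do and their mean reaches it too, limit read from the data; inconclusive means At least half of replicates reach the limit but their mean does not; inactive means Under half of replicates reach the limit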;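 further: 0% = cytokine-treated negative control wells and 100% = positive control rescue; higher means more ATP so stronger rescue from cytokine killing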
CSC inhib = cancer stem cell inhibition. inhibition, % at 7.5 µM. 300,000 compounds, 1.1% hits. cancer stem cell-like cells viability, luminescence. AID 2717; in the data active means inhibition above about 75%; inconclusive means no clear call, values can overlap the other calls; tested in HMLE shEcad cells
SKKanGAS inh = inhibitors of SKKanGAS S. pyogenes growth in kanamycin (SK-promoter or general growth effect). BacTiter-Glo, 6 h. inhibition, % at 7.5 µM. 300,000 compounds, 1.3% hits;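 active means mean replicate score, as percent of positive control median, at least 50; inconclusive means mean below 50 but one replicate at or above 50; inactive means mean and every replicate below 50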;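 further: strain carries kanamycin resistance gene driven by streptokinase promoter and grows in 40 µg/ml kanamycin; loss of luminescence reflects streptokinase promoter inhibition or plain growth inhibition; 0% = median of DMSO wells and 100% = positive control at its reference dose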
Mdm2-MdmX inh = inhibitors of human Mdm2/MdmX interaction | inhibition, % at 8 µM | O15151+Q00987 | SaOS-2 split-luciferase Mdm2/MdmX complementation, luminescence | 330,000 compounds, 3% hits;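 active means inhibition of at least 50% at 8 µM in the primary screen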
Mdm2 MdmX conf = human Mdm2/MdmX binding inhibition, confirmed. luminescent assay. inhibition, % at 8 µM. AID 489028. shares compounds with Mdm2-MdmX inh. 10,000 compounds, 55% hits; in the data active means inhibition above about 40%
FLuc counter = counter-screen for Mdm2/MdmX inhibitors: full-length luciferase; AID 504607; 6,200 compounds, 77% hits; SaOS-2 full-length luciferase counterscreen, luminescence; inhibition, % at 8 µM; shares compounds with Mdm2-MdmX inh;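 active means mean inhibition at 8 µM reaching about 37%, which flags the compound as non-specific, limit read from the data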;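 further: p53-null SaOS-2 cells with luciferase driven by a doxycycline-inducible promoter; compound on cells about two nights before reading with doxycycline added after day one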
* = called active by the depositor; ? = inconclusive; nt = no result shown. This is a sample that favours compounds with a hit; in the whole collection about 4.8% have one here.

SMILES	XBP1 UPR activ	CHOP UPR activ	Beta cell apopt	CSC inhib	SKKanGAS inh	Mdm2-MdmX inh	Mdm2 MdmX conf	FLuc counter
Cc1ccccc1C(=O)N1CCN(c2ccc(NC(=O)CSc3ccc(Cl)cc3)cc2)CC1	-6.5	2.5	9.0	24.8	-1.7	60.7*	48.9*	41.8*
COc1cc(C2c3c(n[nH]c3C)C(=O)N2c2ccc(C)cc2)ccc1O (stereo not drawn)	-1.0	-1.1	4.4	-5.7	8.3	68.6*	72.5*	50.8*
CCC(=O)Nc1ccc(NC(=S)NC(=O)c2oc3ccccc3c2C)cc1	15.2	8.5	-5.9	-7.9	-2.5	72.0*	-17.1	nt
NC(=O)CSc1nnc(NC(=O)c2ccc(S(=O)(=O)N3CCCCC3)cc2)s1	-1.8	-0.5	0.9	11.8	23.9	12.4	nt	nt
CC(C)Cn1c(N)c(C(=O)CSc2ccc3c(c2)OCCO3)c(=O)n(C)c1=O	3.0	0.8	94.2*	-5.0	3.3	51.6*	54.9*	41.2*
COc1ccc(C(CNC(=O)c2cc3c(s2)CCC(C)C3)N2CCCC2)cc1 (stereo not drawn)	2.1	3.1	8.0	4.2	nt	41.0	nt	nt
Cc1ccc2nc(NC(=O)c3cccc(-c4cc5ccccc5oc4=O)c3)sc2c1	121.8*	1.2	55.6	99.4*	3.0	81.2*	67.7*	105.3*
COc1cccc2c1O/C(=N\O)C(C(=O)Nc1ccc(C)cc1)C2 (stereo not drawn)	0.6	1.4	2.0	36.5	-4.1	46.8	nt	nt
CCn1c(=O)c([N+](=O)[O-])c(Cl)c2ccccc21	-6.3	-9.5	77.1*	?	12.3	99.5*	96.8*	54.6*
COc1ccc(-c2noc(CSc3nc4sc(C)c(C)c4c(=O)n3-c3ccccc3)n2)cc1OC	0.6	-1.8	1.3	-7.8	2.5	50.0*	32.4	nt
Cc1cc(C)n(C(C)CC(=O)Nc2ccc3c(c2)OCCO3)n1 (stereo not drawn)	-7.6	-2.4	nt	7.9	-8.8	25.7	nt	nt
COc1cc(OC)c2c(-c3cccc(-c4ccc(F)c(Cl)c4)c3)cc(=O)oc2c1	3.3	2.1	nt	nt	nt	71.6*	61.2*	42.7*
COc1ccc(CN(C(=O)c2ccco2)c2ccc(C)c(C)c2)cc1	-0.3	1.6	-4.1	9.4	5.7	57.7*	56.8*	59.5*
Nc1nc(-c2ccc(Cl)cc2)nc(-c2ccc(Cl)cc2)n1	-2.6	0.1	-4.3	24.6	-2.4	57.1*	40.4*	61.3*
O=C(NNC(=O)C1CCN(S(=O)(=O)c2ccccc2C(F)(F)F)CC1)c1ccccc1O	-0.8	0.2	10.9	-8.8	0.3	52.6*	53.2*	51.3*
CN(C(=S)SCc1ccccc1)C1CCS(=O)(=O)C1 (stereo not drawn)	-1.8	-0.2	nt	0.6	-2.3	-2.9	nt	nt
CC(=O)Nc1ccc(S(=O)(=O)N2c3ccccc3C(C)=CC2(C)C)cc1	12.4	0.0	22.1	46.9	1.1	74.4*	59.5*	94.4*
Cc1ccc2[nH]c3c(c2c1)CCCC3NC(=O)CCl (stereo not drawn)	-4.7	0.0	-18.0	39.4	8.2	80.4*	30.6	17.5
Cc1ccccc1NC(=O)COC(=O)CCc1nc2ccccc2c(=O)[nH]1	0.8	2.0	-3.2	-0.5	-12.2	1.3	nt	nt
CC#CC[N+](C)(C)CCCCCCCCCCCC	1.8	-0.9	104.2*	33.0	24.2	87.3*	64.3*	29.6
COc1ccccc1N(C)S(=O)(=O)c1ccc(C(=O)NNC(=O)c2ccccc2O)cc1	-1.8	-1.5	nt	nt	nt	61.9*	59.9*	48.2*
COC1=CC(=O)C(O)=C(CCCCCCC/C=C/CCCCCCCC2=C(O)C(=O)C=C(OC)C2=O)C1=O	-2.3	1.9	-2.3	-4.0	24.0	7.3	nt	nt
O=C(c1cccs1)c1no[n+]([O-])c1C(=O)c1cccs1	-6.1	20.4	46.8	-8.1	0.8	94.9*	-0.7	nt
COc1ccc(Cn2cnc3c4cc(F)ccc4n(C)c3c2=O)cc1	9.1	2.5	-7.4	0.5	-0.9	65.3*	8.8	nt
COc1cccc(N2CCN(C(=O)c3oc4ccccc4c3NC(=O)CCc3cc(OC)no3)CC2)c1	-10.5	-1.9	-2.0	-11.9	-5.5	23.4	nt	nt
